What was measured:
[1] = target: T1, 3-hydroxy-3-methylglutaryl-coenzyme A reductase (Rattus norvegicus, UniProt P51639); assay: In vitro inhibitory activity against rat liver HMG-CoA reductase enzyme
T1 sequence (P51639 whole entry): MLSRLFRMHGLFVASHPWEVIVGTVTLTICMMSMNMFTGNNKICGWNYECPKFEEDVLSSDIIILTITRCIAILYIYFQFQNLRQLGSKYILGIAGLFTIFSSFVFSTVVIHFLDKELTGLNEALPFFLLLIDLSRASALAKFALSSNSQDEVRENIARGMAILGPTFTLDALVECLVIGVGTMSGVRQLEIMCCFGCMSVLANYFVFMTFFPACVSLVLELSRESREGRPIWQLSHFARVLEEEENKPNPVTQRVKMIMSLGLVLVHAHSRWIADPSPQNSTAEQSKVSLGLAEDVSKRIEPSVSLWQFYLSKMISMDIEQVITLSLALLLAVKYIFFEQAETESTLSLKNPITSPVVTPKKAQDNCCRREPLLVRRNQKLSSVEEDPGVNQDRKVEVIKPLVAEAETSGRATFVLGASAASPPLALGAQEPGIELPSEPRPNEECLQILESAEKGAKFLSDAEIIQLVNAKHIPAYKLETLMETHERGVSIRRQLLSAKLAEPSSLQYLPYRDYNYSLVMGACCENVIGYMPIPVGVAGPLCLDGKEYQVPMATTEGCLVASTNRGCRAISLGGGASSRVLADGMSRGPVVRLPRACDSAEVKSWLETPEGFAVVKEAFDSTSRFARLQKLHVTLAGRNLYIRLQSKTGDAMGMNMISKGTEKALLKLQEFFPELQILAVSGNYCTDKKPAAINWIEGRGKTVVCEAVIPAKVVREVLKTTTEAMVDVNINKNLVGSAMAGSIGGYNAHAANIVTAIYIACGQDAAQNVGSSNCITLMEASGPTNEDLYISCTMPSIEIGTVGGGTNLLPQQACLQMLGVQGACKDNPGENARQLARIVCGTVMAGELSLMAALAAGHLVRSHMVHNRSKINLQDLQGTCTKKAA

[2] = The relative potency by comparing its IC50 value with that of mevastatin
Summary of the method: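 Compounds were tested in salt form for intrinsic inhibition of HMG-CoA reductase. Mevastatin (compactin) was run alongside in the same test and set to a relative potency of 100. Each compound's relative potency was derived by comparing its IC50 with that of mevastatin.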

Row | Compound | IC50 [1] | Relative potency [2]
1 | C=CCC(=O)O[C@H]1C[C@@H](C)C=C2C=C[C@H](C)[C@H](CCC3C[C@@H](O)CC(=O)O3)[C@H]21 (some centres not stated) | 2.9 nM | 187
2 | CC(=O)O[C@H]1C[C@@H](C)C=C2C=C[C@H](C)[C@H](CCC3C[C@@H](O)CC(=O)O3)[C@H]21 (some centres not stated) | 269 nM | 2.1
3 | C=C(C)CO[C@H]1C[C@@H](C)C=C2C=C[C@H](C)[C@H](CCC3C[C@@H](O)CC(=O)O3)[C@H]21 (some centres not stated) | 360 nM | 1.5
4 | C[C@H]1C=C2C=C[C@H](C)[C@H](CCC3C[C@@H](O)CC(=O)O3)[C@H]2[C@@H](OCc2ccc(Cl)cc2)C1 (some centres not stated) | 170 nM | 8.5
5 | C[C@H]1C=C2C=C[C@H](C)[C@H](CCC3C[C@@H](O)CC(=O)O3)[C@H]2[C@@H](OCc2ccccc2)C1 (some centres not stated) | 27 nM | 20
6 | C[C@H]1C=C2C=C[C@H](C)[C@H](CCC3C[C@@H](O)CC(=O)O3)[C@H]2[C@@H](OCc2ccc(F)cc2)C1 (some centres not stated) | 4.7 nM | 119
7 | CO[C@H]1C[C@@H](C)C=C2C=C[C@H](C)[C@H](CCC3C[C@@H](O)CC(=O)O3)[C@H]21 (some centres not stated) | 2810 nM | 0.2
8 | C=CCO[C@H]1C[C@@H](C)C=C2C=C[C@H](C)[C@H](CCC3C[C@@H](O)CC(=O)O3)[C@H]21 (some centres not stated) | 370 nM | 1.5
9 | C[C@H]1C=C2C=C[C@H](C)[C@H](CC[C@@H]3C[C@@H](O)CC(=O)O3)[C@H]2[C@@H](OC(=O)Cc2ccccc2)C1 |  | 29

Source: ChEMBL document CHEMBL1125180, “3-Hydroxy-3-methylglutaryl-coenzyme A reductase inhibitors. 8. Side chain ether analogues of lovastatin” (J Med Chem, 1991)
